Measurements taken from paper PMC3483131 (The Journal of Cell Biology, 2012).

Columns and labels:
[1] = test system: BM collagen IV / MDA-MB-231 cells; experiment: Native peritoneal basement membrane; assay type: cell-based, mouse (C57BL/6) BM; settings: 3 d culture; GM6001 at 5 µM
Method in brief: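 Native basement membrane was made by stripping mesothelial cells from C57BL/6 mouse mesentery (1 N ammonium hydroxide) and mounting it on 6.5-mm Transwells. 5 × 10^4 MDA-MB-231 cells were seeded on top in DME/10% FBS, with medium below, and cultured 3 d. Samples were fixed in 4% formaldehyde, then stained on both sides for collagen IV (antibody 1:200), phalloidin and DAPI, and imaged by confocal. Read-out was total remaining collagen IV fluorescence; ≥3 independent experiments in duplicate.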

[2] = test system: MDA-MB-231 cells; settings: CIA; ref Yu and Machesky, 2012; cited from earlier work
[3] = test system: mCherry-MT1-MMP in MDA-MB-231 cells; experiment: FRAP of mCherry-MT1-MMP at plasma membrane of cells in CIA; assay type: cell-based; settings: invasive pseudopods in Matrigel (CIA); LatA at 2 µM
Method in brief: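 mCherry-MT1-MMP expressed in MDA-MB-231 cells by nucleofection; cells kept at 37°C, 5% CO2. Photobleaching was done on the plasma membrane of invasive pseudopods in Matrigel and compared with other cell-surface regions, such as the membrane next to the nucleus. Fluorescence recovery gave MT1-MMP mobility.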

[4] = test system: GFP-actin in MDA-MB-231 cells; experiment: FRAP of GFP-actin in invasive pseudopods; assay type: cell-based; settings: 2 µM LatA, invasive pseudopod, FRAP 90 s
[5] = target: actin (F-actin) in invasive pseudopods of MDA-MB-231 cells (human (endogenous in MDA-MB-231)) (UniProt P60709); experiment: FRET or BRET

## CNC(=O)[C@H](Cc1c[nH]c2ccccc12)NC(=O)[C@@H](CC(=O)NO)CC(C)C [GM6001]
[1]
  degradation and remodeling of BM collagen IV: significantly blocked
[2]
  reduction of migration speed: 30–50%

## C/C1=C/C(=O)O[C@@H]2C[C@@H](CC[C@H](C)/C=C\C=C\CC1)O[C@@](O)([C@@H]1CSC(=O)N1)C2 [Latrunculin A]
[3]
  mobility of MT1-MMP in pseudopods: mCherry-MT1-MMP became more mobile
[4]
  GFP-actin exchange: GFP-actin exchanged much faster

## MT1-MMP-GFP (from UniProt P50281 112-582) (natural protein)
[5]
  donor fluorescence lifetime with acceptor (FLIM-FRET): 2.25 ns
  shift in the donor fluorescence lifetime (FLIM-FRET): 150 ps
